pIC50: −log10 of the molar value. Active and inactive are the calls of the source. Unless noted, the rule behind the calls is not given here.
What was measured:
[1] = molecular target: D(1A) dopamine receptor (Homo sapiens) (UniProt P21728); test: Inhibition of dopamine D1 receptor at 10 uM by radioligand displacement assay
Summary of the method: (§1)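 Off-target panel: radioligand binding to each receptor, channel or transporter with test compound at 10 µM; activity reported as percent inhibition of specific binding. At least 6 control wells with or without vehicle per assay. Inhibition of 50% or greater counted as a positive response.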

[2] = molecular target: Endothelin-1 receptor (Homo sapiens) (UniProt P25101); test: Inhibition of Eta receptor at 10 uM by radioligand displacement assay
Summary of the method: (§2)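 Off-target radioligand binding panel. Test compound at 10 µM. Each assay had at least 6 control wells, with or without vehicle, for soluble compounds. Values are percent inhibition of radioligand binding. ≥50% inhibition was scored as a positive response.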

[3] = Inhibition of GABA receptor at 10 uM by radioligand displacement assay; summary of the method: as §2
[4] = molecular target: Galanin receptor type 2 (Homo sapiens) (UniProt O43603); test: Inhibition of GAL2 receptor at 10 uM by radioligand displacement assay; summary of the method: as §2
[5] = molecular target: C-C chemokine receptor type 1 (Homo sapiens) (UniProt P32246); test: Inhibition of CCR1 receptor at 10 uM by radioligand displacement assay; summary of the method: as §2
[6] = molecular target: Histamine H1 receptor (Homo sapiens) (UniProt P35367); test: Inhibition of H1 receptor at 10 uM by radioligand displacement assay; summary of the method: as §2
[7] = Inhibition of MT1 receptor at 10 uM by radioligand displacement assay; summary of the method: as §2
[8] = molecular target: Muscarinic acetylcholine receptor M1 (Homo sapiens) (UniProt P11229); test: Inhibition of M1 receptor at 10 uM by radioligand displacement assay; summary of the method: as §2
[9] = molecular target: Muscarinic acetylcholine receptor M2 (Homo sapiens) (UniProt P08172); test: Inhibition of M2 receptor at 10 uM by radioligand displacement assay; summary of the method: as §2
[10] = molecular target: Muscarinic acetylcholine receptor M3 (Homo sapiens) (UniProt P20309); test: Inhibition of M3 receptor at 10 uM by radioligand displacement assay; summary of the method: as §2
[11] = molecular target: Substance-K receptor (Homo sapiens) (UniProt P21452); test: Inhibition of NK2 receptor at 10 uM by radioligand displacement assay; summary of the method: as §2
[12] = molecular target: Neuromedin-K receptor (Homo sapiens) (UniProt P29371); test: Inhibition of NK3 receptor at 10 uM by radioligand displacement assay; summary of the method: as §2
[13] = molecular target: Neuropeptide Y receptor type 1 (Homo sapiens) (UniProt P25929); test: Inhibition of Y1 receptor at 10 uM by radioligand displacement assay; summary of the method: as §2
[14] = molecular target: Neuropeptide Y receptor type 2 (Homo sapiens) (UniProt P49146); test: Inhibition of Y2 receptor at 10 uM by radioligand displacement assay; summary of the method: as §2
[15] = molecular target: Neurotensin receptor type 1 (Homo sapiens) (UniProt P30989); test: Inhibition of NTS1 receptor at 10 uM by radioligand displacement assay; summary of the method: as §2
[16] = Inhibition of delta2 opioid receptor at 10 uM by radioligand displacement assay; summary of the method: as §1
[17] = molecular target: Kappa-type opioid receptor (Homo sapiens) (UniProt P41145); test: Inhibition of Kappa opioid receptor at 10 uM by radioligand displacement assay; summary of the method: as §2
[18] = molecular target: Nociceptin receptor (Homo sapiens) (UniProt P41146); test: Inhibition of NOP receptor at 10 uM by radioligand displacement assay; summary of the method: as §2
[19] = molecular target: Thromboxane A2 receptor (Homo sapiens) (UniProt P21731); test: Inhibition of TP receptor at 10 uM by radioligand displacement assay; summary of the method: as §2
[20] = molecular target: 5-hydroxytryptamine receptor 1A (Homo sapiens) (UniProt P08908); test: Inhibition of 5HT1A receptor at 10 uM by radioligand displacement assay; summary of the method: as §2
[21] = molecular target: 5-hydroxytryptamine receptor 1B (Homo sapiens) (UniProt P28222); test: Inhibition of 5HT1b receptor at 10 uM by radioligand displacement assay; summary of the method: as §2
[22] = molecular target: 5-hydroxytryptamine receptor 2A (Homo sapiens) (UniProt P28223); test: Inhibition of 5HT2A receptor at 10 uM by radioligand displacement assay; summary of the method: as §2
[23] = molecular target: 5-hydroxytryptamine receptor 6 (Homo sapiens) (UniProt P50406); test: Inhibition of 5HT6 receptor at 10 uM by radioligand displacement assay; summary of the method: as §2
[24] = Inhibition of sst receptor at 10 uM by radioligand displacement assay; summary of the method: as §1
[25] = molecular target: Vasoactive intestinal polypeptide receptor 1 (Homo sapiens) (UniProt P32241); test: Inhibition of VPAC1 receptor at 10 uM by radioligand displacement assay; summary of the method: as §2
[26] = Inhibition of L-type calcium channel at 10 uM by radioligand displacement assay; summary of the method: as §2
[27] = Inhibition of Kv channel at 10 uM by radioligand displacement assay; summary of the method: as §2
[28] = Inhibition of Small conductance calcium-activated potassium channel at 10 uM by radioligand displacement assay; summary of the method: as §2
[29] = Inhibition of Sodium channel at 10 uM by radioligand displacement assay; summary of the method: as §2
[30] = Inhibition of chloride channel at 10 uM by radioligand displacement assay; summary of the method: as §1
[31] = molecular target: Sodium-dependent noradrenaline transporter (Homo sapiens) (UniProt P23975); test: Inhibition of norepinephrine […] at 10 uM by radioligand displacement assay; summary of the method: as §1
[32] = molecular target: Sodium-dependent dopamine transporter (Homo sapiens) (UniProt Q01959); test: Inhibition of dopamine transporter at 10 uM by radioligand displacement assay; summary of the method: as §1
[33] = Inhibition of Smt-tagged S-nitrosoglutathione reductase expressed in Escherichia coli using […] as substrate for 3 mins by spectrophotometric analysis; conditions: read-out: IC50
[34] = molecular target: Adenosine receptor A1 (Homo sapiens) (UniProt P30542); test: Inhibition of adenosine A1 receptor at 10 uM by radioligand displacement assay; summary of the method: as §2
[35] = molecular target: Adenosine receptor A2a (Homo sapiens) (UniProt P29274); test: Inhibition of adenosine A2a receptor at 10 uM by radioligand displacement assay; summary of the method: as §2
[36] = molecular target: Adenosine receptor A3 (Homo sapiens) (UniProt P0DMS8); test: Inhibition of adenosine A3 receptor at 10 uM by radioligand displacement assay; summary of the method: as §1
[37] = Inhibition of alpha1 adrenergic receptor at 10 uM by radioligand displacement assay; summary of the method: as §1
[38] = Inhibition of alpha2 adrenergic receptor at 10 uM by radioligand displacement assay; summary of the method: as §1
[39] = molecular target: Beta-1 adrenergic receptor (Homo sapiens) (UniProt P08588); test: Inhibition of Beta1 adrenergic receptor at 10 uM by radioligand displacement assay; summary of the method: as §2
[40] = molecular target: Beta-2 adrenergic receptor (Homo sapiens) (UniProt P07550); test: Inhibition of Beta2 adrenergic receptor at 10 uM by radioligand displacement assay; summary of the method: as §2
[41] = molecular target: Type-1 angiotensin II receptor (Homo sapiens) (UniProt P30556); test: Inhibition of AT1 receptor at 10 uM by radioligand displacement assay; summary of the method: as §2
[42] = molecular target: Translocator protein (Homo sapiens) (UniProt P30536); test: Inhibition of Benzodiazepine receptor at 10 uM by radioligand displacement assay; summary of the method: as §2
[43] = molecular target: B2 bradykinin receptor (Homo sapiens) (UniProt P30411); test: Inhibition of B2 receptor at 10 uM by radioligand displacement assay; summary of the method: as §2
[44] = molecular target: Cholecystokinin receptor type A (Homo sapiens) (UniProt P32238); test: Inhibition of CCK1 receptor at 10 uM by radioligand displacement assay; summary of the method: as §2

Chain of Substance-K receptor (Homo sapiens) (P21452 whole entry): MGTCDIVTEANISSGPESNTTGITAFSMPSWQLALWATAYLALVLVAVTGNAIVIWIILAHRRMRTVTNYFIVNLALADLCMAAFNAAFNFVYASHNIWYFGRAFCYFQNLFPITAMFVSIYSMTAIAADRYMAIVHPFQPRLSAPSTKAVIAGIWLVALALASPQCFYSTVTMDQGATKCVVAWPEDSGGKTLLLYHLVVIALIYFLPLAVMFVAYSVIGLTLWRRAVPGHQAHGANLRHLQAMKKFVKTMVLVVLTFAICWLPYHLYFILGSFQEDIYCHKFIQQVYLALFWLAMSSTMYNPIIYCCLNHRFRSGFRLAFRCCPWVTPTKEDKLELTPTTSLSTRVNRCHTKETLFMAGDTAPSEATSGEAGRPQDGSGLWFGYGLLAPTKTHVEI
Chain of Sodium-dependent noradrenaline transporter (Homo sapiens) (P23975 whole entry): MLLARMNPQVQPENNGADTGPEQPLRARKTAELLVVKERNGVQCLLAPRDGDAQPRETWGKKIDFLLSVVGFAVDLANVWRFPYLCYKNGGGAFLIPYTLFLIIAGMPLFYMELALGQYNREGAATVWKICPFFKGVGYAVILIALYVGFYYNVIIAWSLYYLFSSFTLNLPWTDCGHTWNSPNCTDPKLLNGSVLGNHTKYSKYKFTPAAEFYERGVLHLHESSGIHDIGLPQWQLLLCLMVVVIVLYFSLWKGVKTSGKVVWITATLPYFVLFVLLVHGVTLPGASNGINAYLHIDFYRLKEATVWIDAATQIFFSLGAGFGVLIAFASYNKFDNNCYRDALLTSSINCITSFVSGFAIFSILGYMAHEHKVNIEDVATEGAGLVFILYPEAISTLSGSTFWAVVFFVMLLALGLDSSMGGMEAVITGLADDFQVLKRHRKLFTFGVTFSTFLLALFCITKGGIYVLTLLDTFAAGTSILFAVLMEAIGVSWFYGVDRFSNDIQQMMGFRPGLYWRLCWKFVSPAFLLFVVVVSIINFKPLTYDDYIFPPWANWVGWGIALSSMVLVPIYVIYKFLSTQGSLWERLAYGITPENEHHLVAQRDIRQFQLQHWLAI
Chain of Thromboxane A2 receptor (Homo sapiens) (P21731 whole entry): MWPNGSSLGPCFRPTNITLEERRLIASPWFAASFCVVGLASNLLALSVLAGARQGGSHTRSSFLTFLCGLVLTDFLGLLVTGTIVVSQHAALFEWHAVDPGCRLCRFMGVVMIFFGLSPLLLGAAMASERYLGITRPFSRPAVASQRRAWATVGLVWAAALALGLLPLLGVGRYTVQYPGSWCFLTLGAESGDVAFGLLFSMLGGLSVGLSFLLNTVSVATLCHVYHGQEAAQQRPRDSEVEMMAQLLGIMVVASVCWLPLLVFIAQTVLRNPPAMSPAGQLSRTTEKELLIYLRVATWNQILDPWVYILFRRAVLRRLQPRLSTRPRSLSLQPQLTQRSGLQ
Chain of Beta-2 adrenergic receptor (Homo sapiens) (P07550 whole entry, looked up): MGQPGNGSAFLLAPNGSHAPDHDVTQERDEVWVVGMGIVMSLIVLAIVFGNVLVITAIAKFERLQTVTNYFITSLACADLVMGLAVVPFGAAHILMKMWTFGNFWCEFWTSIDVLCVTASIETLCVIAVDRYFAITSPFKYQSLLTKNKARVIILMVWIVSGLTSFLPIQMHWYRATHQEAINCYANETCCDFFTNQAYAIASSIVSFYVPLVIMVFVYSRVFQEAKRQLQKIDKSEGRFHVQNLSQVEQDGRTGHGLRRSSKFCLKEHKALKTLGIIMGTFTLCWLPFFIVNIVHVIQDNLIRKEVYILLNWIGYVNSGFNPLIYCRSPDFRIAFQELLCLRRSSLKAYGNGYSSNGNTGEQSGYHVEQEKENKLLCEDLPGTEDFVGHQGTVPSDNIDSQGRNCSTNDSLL
Chain of Nociceptin receptor (Homo sapiens) (P41146 whole entry): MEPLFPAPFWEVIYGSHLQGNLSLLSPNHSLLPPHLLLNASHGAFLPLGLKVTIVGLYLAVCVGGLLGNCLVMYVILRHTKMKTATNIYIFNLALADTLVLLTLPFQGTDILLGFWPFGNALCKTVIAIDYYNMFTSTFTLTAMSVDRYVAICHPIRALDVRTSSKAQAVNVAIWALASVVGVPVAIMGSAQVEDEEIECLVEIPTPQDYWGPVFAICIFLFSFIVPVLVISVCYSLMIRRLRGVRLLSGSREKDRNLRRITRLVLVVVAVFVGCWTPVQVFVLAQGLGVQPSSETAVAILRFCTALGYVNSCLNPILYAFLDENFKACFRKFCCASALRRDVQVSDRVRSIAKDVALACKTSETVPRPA
Chain of 5-hydroxytryptamine receptor 1B (Homo sapiens) (P28222 whole entry): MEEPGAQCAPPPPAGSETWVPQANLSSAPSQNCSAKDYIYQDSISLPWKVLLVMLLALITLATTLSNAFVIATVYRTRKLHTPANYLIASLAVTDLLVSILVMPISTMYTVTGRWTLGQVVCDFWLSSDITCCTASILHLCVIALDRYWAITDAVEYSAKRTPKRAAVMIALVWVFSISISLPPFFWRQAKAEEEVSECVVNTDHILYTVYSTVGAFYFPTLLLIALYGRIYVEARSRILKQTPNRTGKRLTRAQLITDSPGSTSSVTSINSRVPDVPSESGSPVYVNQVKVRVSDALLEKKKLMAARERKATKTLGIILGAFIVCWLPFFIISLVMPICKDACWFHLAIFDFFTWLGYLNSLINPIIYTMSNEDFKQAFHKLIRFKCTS
Chain of Neuropeptide Y receptor type 1 (Homo sapiens) (P25929 whole entry): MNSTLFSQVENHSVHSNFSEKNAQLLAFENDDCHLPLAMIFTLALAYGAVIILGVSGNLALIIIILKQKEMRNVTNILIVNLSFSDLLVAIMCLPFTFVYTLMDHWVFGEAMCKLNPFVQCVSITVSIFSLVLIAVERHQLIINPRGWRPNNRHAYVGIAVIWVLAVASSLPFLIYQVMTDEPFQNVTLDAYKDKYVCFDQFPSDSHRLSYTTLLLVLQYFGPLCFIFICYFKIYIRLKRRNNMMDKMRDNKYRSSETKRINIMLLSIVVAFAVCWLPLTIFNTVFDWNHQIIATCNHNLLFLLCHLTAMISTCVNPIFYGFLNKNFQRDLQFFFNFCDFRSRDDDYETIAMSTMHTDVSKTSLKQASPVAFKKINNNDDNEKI
Chain of Adenosine receptor A2a (Homo sapiens) (P29274 whole entry): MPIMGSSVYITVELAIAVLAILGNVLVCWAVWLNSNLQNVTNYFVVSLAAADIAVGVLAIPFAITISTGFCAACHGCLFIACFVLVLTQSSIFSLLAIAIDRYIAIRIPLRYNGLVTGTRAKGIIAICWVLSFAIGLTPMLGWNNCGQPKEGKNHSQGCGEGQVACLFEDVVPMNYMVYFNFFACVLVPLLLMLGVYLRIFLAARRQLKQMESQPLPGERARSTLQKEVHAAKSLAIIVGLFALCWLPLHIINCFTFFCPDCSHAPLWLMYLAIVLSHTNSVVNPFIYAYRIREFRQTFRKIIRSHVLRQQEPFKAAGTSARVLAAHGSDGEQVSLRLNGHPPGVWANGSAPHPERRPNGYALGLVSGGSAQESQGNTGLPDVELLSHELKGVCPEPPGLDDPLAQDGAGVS
Chain of Neurotensin receptor type 1 (Homo sapiens) (P30989 whole entry): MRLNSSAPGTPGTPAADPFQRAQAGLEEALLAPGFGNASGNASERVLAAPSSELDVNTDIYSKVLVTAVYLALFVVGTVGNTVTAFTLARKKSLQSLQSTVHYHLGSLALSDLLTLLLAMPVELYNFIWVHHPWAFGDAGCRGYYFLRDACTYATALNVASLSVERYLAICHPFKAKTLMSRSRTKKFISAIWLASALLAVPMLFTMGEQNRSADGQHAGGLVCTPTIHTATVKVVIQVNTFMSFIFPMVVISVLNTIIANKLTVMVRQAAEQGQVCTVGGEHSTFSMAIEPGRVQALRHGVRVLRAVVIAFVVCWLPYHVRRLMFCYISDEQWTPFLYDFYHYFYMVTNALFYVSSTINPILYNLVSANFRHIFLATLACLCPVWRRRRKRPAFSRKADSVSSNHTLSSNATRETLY
Chain of Muscarinic acetylcholine receptor M1 (Homo sapiens) (P11229 whole entry): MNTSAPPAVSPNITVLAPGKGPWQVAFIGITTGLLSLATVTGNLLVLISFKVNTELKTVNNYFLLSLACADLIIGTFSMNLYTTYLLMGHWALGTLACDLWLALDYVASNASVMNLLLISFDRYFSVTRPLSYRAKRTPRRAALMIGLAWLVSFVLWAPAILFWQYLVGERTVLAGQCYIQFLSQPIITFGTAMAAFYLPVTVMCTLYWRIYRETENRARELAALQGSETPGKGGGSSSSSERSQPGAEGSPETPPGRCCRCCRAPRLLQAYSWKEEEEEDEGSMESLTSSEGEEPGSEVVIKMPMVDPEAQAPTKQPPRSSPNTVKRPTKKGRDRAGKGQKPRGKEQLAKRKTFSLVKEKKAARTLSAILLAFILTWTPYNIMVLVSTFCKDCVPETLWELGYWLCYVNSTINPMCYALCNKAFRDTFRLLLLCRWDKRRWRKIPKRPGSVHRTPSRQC
Chain of Sodium-dependent dopamine transporter (Homo sapiens) (Q01959 whole entry): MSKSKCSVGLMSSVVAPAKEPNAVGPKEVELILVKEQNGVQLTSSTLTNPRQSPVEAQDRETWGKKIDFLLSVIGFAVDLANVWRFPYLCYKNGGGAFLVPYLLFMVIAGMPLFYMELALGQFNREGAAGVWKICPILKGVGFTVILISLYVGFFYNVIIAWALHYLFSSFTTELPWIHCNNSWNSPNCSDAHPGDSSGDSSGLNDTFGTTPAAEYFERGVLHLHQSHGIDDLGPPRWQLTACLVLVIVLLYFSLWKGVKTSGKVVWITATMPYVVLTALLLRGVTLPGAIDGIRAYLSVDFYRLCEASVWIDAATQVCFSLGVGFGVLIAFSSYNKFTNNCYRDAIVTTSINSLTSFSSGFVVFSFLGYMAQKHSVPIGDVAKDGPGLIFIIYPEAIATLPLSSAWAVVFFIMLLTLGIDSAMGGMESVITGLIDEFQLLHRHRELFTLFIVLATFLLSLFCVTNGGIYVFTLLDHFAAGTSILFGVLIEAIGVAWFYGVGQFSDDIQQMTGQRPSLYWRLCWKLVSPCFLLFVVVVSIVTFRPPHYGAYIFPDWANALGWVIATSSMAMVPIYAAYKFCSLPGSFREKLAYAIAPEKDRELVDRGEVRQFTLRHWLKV

Cc1cc(NS(C)(=O)=O)ccc1-n1c(CCC(=O)O)ccc1-c1ccc(-n2ccnc2)cc1
inhibition [1]: inactive
inhibition [2]: inactive
inhibition [3]: inactive
inhibition [4]: inactive
inhibition [5]: inactive
inhibition [6]: inactive
inhibition [7]: inactive
inhibition [8]: inactive
inhibition [9]: inactive
inhibition [10]: inactive
inhibition [11]: inactive
inhibition [12]: inactive
inhibition [13]: inactive
inhibition [14]: inactive
inhibition [15]: inactive
inhibition [16]: inactive
inhibition [17]: inactive
inhibition [18]: inactive
inhibition [19]: inactive
inhibition [20]: inactive
inhibition [21]: inactive
inhibition [22]: inactive
inhibition [23]: inactive
inhibition [24]: inactive
inhibition [25]: inactive
inhibition [26]: inactive
inhibition [27]: inactive
inhibition [28]: inactive
inhibition [29]: inactive
inhibition [30]: inactive
inhibition [31]: inactive
inhibition [32]: inactive
pIC50 [33]: 7.54
inhibition [34]: inactive
inhibition [35]: inactive
inhibition [36]: inactive
inhibition [37]: inactive
inhibition [38]: inactive
inhibition [39]: inactive
inhibition [40]: inactive
inhibition [41]: inactive
inhibition [42]: inactive
inhibition [43]: inactive
inhibition [44]: inactive

Cc1cc(NS(C)(=O)=O)ccc1-n1c(CCC(=O)O)ccc1-c1ccc(-n2ccnc2C)s1
inhibition [1]: inactive
inhibition [2]: inactive
inhibition [3]: inactive
inhibition [4]: inactive
inhibition [5]: inactive
inhibition [6]: inactive
inhibition [7]: inactive
inhibition [8]: inactive
inhibition [9]: inactive
inhibition [10]: inactive
inhibition [11]: inactive
inhibition [12]: inactive
inhibition [13]: inactive
inhibition [14]: inactive
inhibition [15]: inactive
inhibition [16]: inactive
inhibition [17]: inactive
inhibition [18]: inactive
inhibition [19]: inactive
inhibition [20]: inactive
inhibition [21]: inactive
inhibition [22]: inactive
inhibition [23]: inactive
inhibition [24]: inactive
inhibition [25]: inactive
inhibition [26]: inactive
inhibition [27]: inactive
inhibition [28]: inactive
inhibition [29]: inactive
inhibition [30]: inactive
inhibition [31]: inactive
inhibition [32]: inactive
pIC50 [33]: 7.37
inhibition [34]: inactive
inhibition [35]: inactive
inhibition [36]: inactive
inhibition [37]: inactive
inhibition [38]: inactive
inhibition [39]: inactive
inhibition [40]: inactive
inhibition [41]: inactive
inhibition [42]: inactive
inhibition [43]: inactive
inhibition [44]: inactive
